This is an account of results in ChEMBL document CHEMBL4513216, “Probing the Open Global Health Chemical Diversity Library for Multistage-Active Starting Points for Next-Generation Antimalarials” (ACS Infect Dis, 2020).

The nature of this data set: Toxicity liver stage against HepG2, at 10uM. The data set is classed as cell-based. Set-up: test concentration 10 uM, cell line HepG2-A16-CD81EGFP. Particulars: human, HepG2-A16-CD81EGFP cells; read-out: INHIBITION
A digest of the protocol: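 Uninfected HepG2-A16-CD81EGFP cells, 3 × 10^3 per well, 1536-well, plated on prespotted compound at 10 μM final, parasite-free screening media added to match infected plates; puromycin 10 μM positive, DMSO 0.5% negative; run in parallel with 48 h PbLuc assay at 37 °C, 5% CO2; viability by CellTiter-Glo luminescence, normalized to controls.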
With `COc1ccc(C2=NOC(C(=O)N3CCCc4ccccc43)C2)cc1` (stereo not drawn), the cytotoxicity at 10 µM is 0.863%.

Regarding `COC(=O)[C@@H]1Cc2ncn(C(C)C)c2CN1S(=O)(=O)Cc1ccccc1`, the cytotoxicity at 10 µM was -2.51%.

For the compound `CC(=O)N1N=C(Cc2ccccc2)OC1C(=O)NCC(C)C` (stereo not drawn), the cytotoxicity at 10 µM is -4.52%.

On to `CC(C)(C)C1CC(=O)Nc2c1cnn2Cc1ccco1` (stereo not drawn), for which the cytotoxicity at 10 µM was -2.17%.

As for `Cn1nc(C2CCN(CC(=O)NC3CC3)CC2)n(-c2ccccc2)c1=O`, the cytotoxicity at 10 µM was -22.3%.

In the case of `Cc1cccc(OC2CCN(C(=O)c3ccc4ncsc4c3)CC2)n1`, the cytotoxicity at 10 µM is -3.78%.

In the case of `CN(C)C(=O)N1CCC2(CCC(C(=O)N3CCCC3)O2)CC1` (stereo not drawn), the cytotoxicity at 10 µM is -0.125%.

In the case of `CCN1CC2(CCCCN2C(=O)c2ccn(C)n2)CC1=O` (stereo not drawn), the cytotoxicity at 10 µM was found to be 10.5%.

As to `c1cnc(N2CCCC3(CCN(Cc4cccs4)C3)C2)nc1` (stereo not drawn), the cytotoxicity at 10 µM came out at 2.58%.

In the case of `O=C(NCc1cccs1)c1nc2c(o1)CN(c1ncccn1)C2`, the cytotoxicity at 10 µM is -0.664%.

Consider `Cc1ccc(S(=O)(=O)N2CCCC3(CCCN3S(C)(=O)=O)C2)cc1F` (stereo not drawn), for which the cytotoxicity at 10 µM came to 2.05%.

For `COCCN1Cc2ccccc2C2(CCN(S(C)(=O)=O)CC2)C1`, the cytotoxicity at 10 µM is 0.121%.

With `COCCO[C@@H]1C[C@H]2CN(C(=O)c3cccnc3)CCN2C1`, the cytotoxicity at 10 µM was -4.58%.

With `COCc1nn(C(C)C)c2c1CCN(Cc1ccsc1)C2`, the cytotoxicity at 10 µM is -4.51%.

Turning to `COc1cc(C2CC(=O)Nc3c2c(=O)[nH]n3C2CCCCC2)ccc1O` (stereo not drawn), the cytotoxicity at 10 µM was -0.607%.

Consider `Cc1nn(Cn2ccc(C(=O)N3CCC(C)CC3)n2)c(C)c1Cl`, for which the cytotoxicity at 10 µM was -2.36%.

As for `CCn1ccc(NC(=O)C2CCC(=O)N2Cc2ccc(C)o2)n1` (stereo not drawn), the cytotoxicity at 10 µM is 6.17%.

For the compound `Cc1cc(C2CCCN(S(=O)(=O)N(C)C)C2)ccn1` (stereo not drawn), the cytotoxicity at 10 µM amounted to 21.4%.

As to `CC[C@@H](Cn1ncc2ccccc2c1=O)NC(=O)c1cnc(C)cn1`, the cytotoxicity at 10 µM came out at 7.92%.

For the compound `O=C(c1cccc(O)n1)N1CCC(O)(CN2CCC(F)(F)CC2)C1` (stereo not drawn), the cytotoxicity at 10 µM amounted to 4.16%.

For `CN(C)CC(=O)N1CCOCC(Cc2ccccn2)C1` (stereo not drawn), the cytotoxicity at 10 µM is 5.88%.

Consider `CC(=O)N1CCC(c2nccnc2Nc2cnccn2)CC1`, for which the cytotoxicity at 10 µM is 4.51%.

With `CNC(=O)c1cn[nH]c1C1CCCN1C(=O)c1ccccn1` (stereo not drawn), the cytotoxicity at 10 µM stood at 8.52%.

For the compound `COCC(=O)N1CCN(C)C(=O)C(Cc2ccccc2-c2cccs2)C1` (stereo not drawn), the cytotoxicity at 10 µM was -3.73%.

For the compound `CCc1cc(C(=O)N2CCCC2c2nc(C)c(CC)c(O)n2)on1` (stereo not drawn), the cytotoxicity at 10 µM is -14.2%.

Take `CC(=O)N1CCC(Oc2cccc(C#N)c2)CC1`: the cytotoxicity at 10 µM came to 6.35%.

In the case of `CC(=O)NCc1ccc(S(=O)(=O)NC(=O)c2ccc3c(c2)COC3)cc1`, the cytotoxicity at 10 µM was 6.42%.

Turning to `CC(=O)N(C)CC(=O)NC(CC(C)C)c1cccs1` (stereo not drawn), the cytotoxicity at 10 µM was -1.49%.

Take `CC(C)OCCC1CCCCN1S(=O)(=O)c1cnn(C)c1` (stereo not drawn): the cytotoxicity at 10 µM is 5.68%.

Consider `COc1nc(C)ccc1CNC(=O)NC(c1ncc(C)s1)C1CC1` (stereo not drawn), for which the cytotoxicity at 10 µM was -2.3%.

As to `CC(C)NC(=O)CNC(=O)c1csc(Cc2ccccc2F)n1`, the cytotoxicity at 10 µM is -4.44%.

For the compound `Cc1cc(N(C)C)nc(N2CCCC2c2cccnc2)n1` (stereo not drawn), the cytotoxicity at 10 µM is -14.1%.

Regarding `O=C(CCNC(=O)NC1CCN(C2CC2)CC1)NCc1ccccc1`, the cytotoxicity at 10 µM was -0.769%.

Turning to `N#Cc1cnc(NC2CCN(C(=O)C3CC3)CC2)c(Cl)c1`, the cytotoxicity at 10 µM was -7.32%.

Turning to `Cc1nnc(C(C)Nc2ccc(OCCc3ccccc3)nc2)o1` (stereo not drawn), the cytotoxicity at 10 µM is -4.08%.

Turning to `CCC(C)(CNC(=O)Nc1nccs1)N1CCOCC1` (stereo not drawn), the cytotoxicity at 10 µM is -6.46%.

As for `COc1cc(C(=O)N2CCCC2CC(=O)c2cnn(C)c2)ccc1F` (stereo not drawn), the cytotoxicity at 10 µM is -4.62%.

With `CC1CCN(C(=O)NCCc2cc(F)ccc2F)C1` (stereo not drawn), the cytotoxicity at 10 µM was found to be 0.154%.

Regarding `Cc1cc(NC(=O)CN2CCc3c(nc(C(C)C)n3C)C2)on1`, the cytotoxicity at 10 µM is -3.17%.

For `COc1ccc(Cn2ccnc2)cc1F`, the cytotoxicity at 10 µM was -7.27%.

Regarding `CN(Cc1ccsc1)C(=O)c1ccc(F)c(NS(C)(=O)=O)c1`, the cytotoxicity at 10 µM was -5.7%.

With `COc1ccccc1C(NC(=O)C1CCCC1)c1noc(C)n1` (stereo not drawn), the cytotoxicity at 10 µM was -2.17%.

For `O=C(c1cccnc1)N1CCN(c2ccnc3ccsc23)CC1`, the cytotoxicity at 10 µM was 5.77%.

Turning to `O=C(C1CCCOC1)N1CCc2ccc(F)cc21` (stereo not drawn), the cytotoxicity at 10 µM is 2.35%.

As to `O=C1CCC(C(=O)NCCOc2cccc(Cl)c2Cl)CN1` (stereo not drawn), the cytotoxicity at 10 µM was 4.48%.

In the case of `COc1ccccc1CC(C)(C)NC(=O)CC(F)(F)F`, the cytotoxicity at 10 µM was 6.08%.

With `Cc1cccc(CN2CCN(C(=O)c3ccc(C)[nH]c3=O)CC2)c1`, the cytotoxicity at 10 µM amounted to 12.8%.

Turning to `CC1CCN(CC(=O)NC(C#N)c2cnn(-c3ccccc3)c2)CC1` (stereo not drawn), the cytotoxicity at 10 µM was determined as 0.724%.

Regarding `O=C1CCC(C(=O)Nc2ccc(=O)n(Cc3ccc(Cl)c(Cl)c3)c2)N1` (stereo not drawn), the cytotoxicity at 10 µM is -8.47%.

Take `CC(C)c1ncc(Cl)c(C(=O)N2CCCN3CCCC3C2)n1` (stereo not drawn): the cytotoxicity at 10 µM was -10.2%.

Regarding `CCc1noc(CS(=O)(=O)CC(=O)N2c3ccccc3CC2C)n1` (stereo not drawn), the cytotoxicity at 10 µM came to 7.07%.

On to `Cc1cc(C)c(C(=O)NCCNc2ncnc3ccccc23)c(=O)[nH]1`, for which the cytotoxicity at 10 µM was 21%.

For `O=C(Nc1ccccc1Oc1cccc(F)c1)NC1CCS(=O)(=O)C1` (stereo not drawn), the cytotoxicity at 10 µM was -6.07%.

As for `CC(C)c1nc(C2CCCN2c2cnc3cc(F)c(F)cc3n2)no1` (stereo not drawn), the cytotoxicity at 10 µM came out at 5.18%.

Regarding `CCN(C)C1CCCc2nc(C)sc21` (stereo not drawn), the cytotoxicity at 10 µM is -0.887%.

As for `OCC(O)CSCc1cn(-c2ccc(Cl)cc2)nn1` (stereo not drawn), the cytotoxicity at 10 µM came to 3.2%.

As to `CCc1nncn1CCNC(=O)Nc1ccc2c(c1)CCCO2`, the cytotoxicity at 10 µM worked out at 1.79%.

In the case of `CC(C)(CNc1ccc(C#N)c(C(F)(F)F)c1)C(N)=O`, the cytotoxicity at 10 µM was 20.2%.

As for `CN(C)C(=O)CC1CCOc2ccccc21` (stereo not drawn), the cytotoxicity at 10 µM is 4.17%.

`COc1cccc(CN(C)C(=O)CN2CCN(c3nccn3C)CC2)c1`: the cytotoxicity at 10 µM was found to be 14.3%.

In the case of `O=C(NCCCOCC1CCCO1)c1cccnc1N1CCCC1` (stereo not drawn), the cytotoxicity at 10 µM was determined as 12.4%.

For the compound `COCC1c2nnn(C)c2CCN1C(=O)Cc1ccccn1` (stereo not drawn), the cytotoxicity at 10 µM is -97.1%.

Regarding `CC(C)NC(=O)c1cc2c(s1)CCN2c1ncccn1`, the cytotoxicity at 10 µM was -123%.

Consider `CC[C@H](C)Nc1ncc(-c2cccc(NC(=O)CNC)c2)cn1`, for which the cytotoxicity at 10 µM was -4.97%.

On to `CCCc1nccn1-c1ccc(C(C)O)cc1` (stereo not drawn), for which the cytotoxicity at 10 µM is 5.38%.

Turning to `Cc1cc(CN(C)C(C(=O)O)c2cccc(C(F)(F)F)c2)on1` (stereo not drawn), the cytotoxicity at 10 µM was -6.33%.

Regarding `CCCn1ccnc1CN1CCc2[nH]cnc2C1Cc1ccccc1` (stereo not drawn), the cytotoxicity at 10 µM was -15.8%.

`COc1cccc(CN2CCN(C(=O)Nc3nc(C)ns3)CC2=O)c1`: the cytotoxicity at 10 µM is -3.05%.

As to `CN1C(=O)C2(CCN(c3ncccc3C(=O)O)CC2)c2ccccc21`, the cytotoxicity at 10 µM was -2.25%.

As for `CCNc1ncc(C(=O)NC2COC3(CCCC3)C2)cn1` (stereo not drawn), the cytotoxicity at 10 µM was -4.53%.

For the compound `O=C(c1cccc(Cl)c1)N1CCCC(Nc2ccc(F)cc2)C1` (stereo not drawn), the cytotoxicity at 10 µM is -7.05%.

`CC(C)=CCC1(CO)CCCN(Cc2nccs2)C1` (stereo not drawn): the cytotoxicity at 10 µM is -1.23%.

With `C[C@@H]1CN(CCC(=O)NCc2ccccc2Cl)C[C@@]1(O)C1CC1`, the cytotoxicity at 10 µM was determined as 2.75%.

Consider `Cc1nc(C(C)C)sc1C(=O)N1CCN(C2CCSCC2)CC1`, for which the cytotoxicity at 10 µM stood at 6.62%.

Take `CNS(=O)(=O)CCNC(=O)c1coc(COc2ccc(F)cc2)n1`: the cytotoxicity at 10 µM came to 0.975%.

`CCc1cnc(C)nc1NCCC(=O)N1CCC(C)CC1`: the cytotoxicity at 10 µM is -0.384%.

As for `CN(C)C[C@@H]1CN(Cc2ccccc2C#N)C[C@@H]1CO`, the cytotoxicity at 10 µM was -1.56%.

Regarding `CCCn1cnnc1CN(C)C(=O)C1CCCN(C2CCN(C)CC2)C1` (stereo not drawn), the cytotoxicity at 10 µM is -6.58%.

As for `CSCCCN1CCCC(Cn2ccnc2)C1` (stereo not drawn), the cytotoxicity at 10 µM was found to be 5.07%.

Take `COc1cccc(OCC2CCCN(C(C)=O)C2)c1` (stereo not drawn): the cytotoxicity at 10 µM turned out to be 5.85%.

Regarding `CC(C)(C)c1ncc(C(=O)NCCNC(=O)c2ccco2)s1`, the cytotoxicity at 10 µM was -1.98%.

Turning to `Cc1nc(CN2CCCC(N(C)CC3CCCC3)C2)no1` (stereo not drawn), the cytotoxicity at 10 µM is -7.3%.

Regarding `COc1ccc(C2CCCN2C(=O)NCCn2ccnc2)cc1OC` (stereo not drawn), the cytotoxicity at 10 µM was -2.16%.

Turning to `CN(C)c1ncccc1C(=O)N1CCCC1Cn1cccn1` (stereo not drawn), the cytotoxicity at 10 µM was -2.83%.

Consider `COCCNC(=O)NCc1ccc(OC(C)C)c(F)c1`, for which the cytotoxicity at 10 µM was -8.48%.

For `CN(C)S(=O)(=O)c1ccc(OCCNCCn2cccn2)cc1`, the cytotoxicity at 10 µM is 0.626%.

In the case of `COc1cc(/C=C/c2ncc(C(=O)O)s2)cc(Cl)c1O`, the cytotoxicity at 10 µM amounted to 4.14%.

For the compound `Cc1ccc(C(=O)N2CCN(C(=O)Nc3ccccn3)CC2)o1`, the cytotoxicity at 10 µM came to 2.14%.

Turning to `CCc1nnc(CN2CCN(C(=O)c3cc4ccccc4[nH]3)CC2)o1`, the cytotoxicity at 10 µM was -0.385%.

For `O=C(N1CCCC1)N1Cc2nccn2CC(COc2cccnc2)C1` (stereo not drawn), the cytotoxicity at 10 µM is 0.997%.

On to `O=C(C[C@@H]1COC[C@H]2CN(Cc3ccc(F)cc3)C[C@@H]12)N1CCCC1`, for which the cytotoxicity at 10 µM turned out to be 4.09%.

Regarding `COCCN1CCC12CCN(C(=O)c1ccsc1)CC2`, the cytotoxicity at 10 µM is -145%.

Take `CCN(C)c1ncnc2c1CCN(C(=O)N1CCCC1)CC2`: the cytotoxicity at 10 µM is -6.9%.

Turning to `O=S1(=O)NCC2(CCN(c3ncccn3)CC2)COc2ccccc21`, the cytotoxicity at 10 µM is -1.34%.

`Cc1cnc(N2CCc3c(cnc(C)c3C(=O)O)C2)nc1`: the cytotoxicity at 10 µM stood at 8.1%.

For the compound `O=C(c1ccncc1)N1C[C@H]2CC[C@@H](C1)N(C(=O)N1CCOCC1)C2`, the cytotoxicity at 10 µM was 2.44%.

Consider `Cc1ccoc1C1=NNC(=CN2CCn3c(C)nnc3C2)O1`, for which the cytotoxicity at 10 µM was -16.4%.

Take `Nc1ccc(C(=O)N2C[C@H]3CC[C@@H](C2)N(Cc2ccccc2)C3)cn1`: the cytotoxicity at 10 µM was -121%.
